Common to all, as to format: functional
The subject of assay [1] is Mus musculus. Kind of assay: Antitumor activity against L1210 leukemia in mice (Average weight per mouse on day 1.) at the dose of 1000 mg/kg. In short, it runs like this: (§1)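 Male B6D2F1J mice (5–9 per group) received 10^5 L1210 cells i.p. on day 0 and drug from day 1, given qd×5 or q4d(2,6). Vehicles were sterile water, 0.05 M potassium phosphate pH 7.4, or 0.4% Tween 80/0.5% CMC/0.9% benzyl alcohol/0.9% saline. Read-out is average body weight per mouse (g) on day 1.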

Assay [2] relates to Mus musculus. Kind of assay: Antitumor activity against L1210/ara-C leukemia in mice (Average weight per mouse on day 1.) at the dose of 500 mg/kg. In short, it runs like this:
(§2)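 Male B6D2F1J mice, groups of 5–9, inoculated ip with 10^5 L1210/ara-C cells on day 0. Dosing began day 1 on a qd×5 or q4d(2,6) schedule. Ara-C was given in sterile water, the n-butyl phosphate ester in 0.05 M pH 7.4 potassium phosphate buffer, and others as suspensions in 0.4% Tween 80/0.5% CMC/0.9% benzyl alcohol/0.9% saline. Mice were weighed on days 1 and 7; 7-day change given in g and %.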

The subject of assay [3] is Mus musculus. Nature of the assay: Antitumor activity against L1210/ara-C leukemia in mice (Percent increase in life span.) at the dose of 1000 mg/kg. In short, it runs like this: (§3)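 Same protocol as the L1210 assay, but with 10^5 kinase-deficient L1210/ara-C cells inoculated ip into male B6D2F1J mice (groups of 5–9) on day 0. Treatment begins day 1, qd×5 or q4d(2,6). %ILS = (T/C − 1)×100 using median survival times of treated and control groups. Body weight recorded days 1 and 7.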

The subject of assay [4] is Mus musculus. Kind of assay: Antitumor activity against L1210 leukemia in mice (Average 7-day weight change (%)) at the dose of 200 mg/kg. In short, it runs like this:
(§4)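 Male B6D2F1J mice, groups of five to nine, inoculated ip with 10^5 L1210 cells on day 0. Drug treatment started day 1 on qd×5 or q4d(2,6) schedule. Vehicles: ara-C in sterile water; the n-butyl phosphate ester in 0.05 M pH 7.4 potassium phosphate buffer; others as suspensions in 0.4% Tween 80/0.5% low-density CMC/0.9% benzyl alcohol/0.9% saline. Mice weighed days 1 and 7; 7-day weight change given as g/mouse and %.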

Assay [5] has as its system Mus musculus. Kind of assay: Antitumor activity against L1210/ara-C leukemia in mice (Percent increase in life span.) at the dose of 50 mg/kg. Summed up: as §3
Assay [6] has as its system Mus musculus. Nature of the assay: Antitumor activity against L1210 leukemia in mice (Average 7-day weight change) at the dose of 200 mg/kg. In short, it runs like this:
as §4

Assay [7] has as its system Mus musculus. Kind of assay: Antitumor activity against L1210 leukemia in mice (Average 7-day weight change) at the dose of 100 mg/kg. In short, it runs like this: as §4
Assay [8] deals with Mus musculus. Nature of the assay: Antitumor activity against L1210/ara-C leukemia in mice (Average 7-day weight change) at the dose of 250 mg/kg. In short, it runs like this: (§5)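 Male B6D2F1J mice (5–9 per group) were given 10^5 L1210/ara-C cells i.p. on day 0, with treatment from day 1 on qd×5 or q4d(2,6). Vehicles were sterile water, pH 7.4 0.05 M phosphate buffer, or a Tween 80/CMC/benzyl alcohol saline suspension. Weights were taken on days 1 and 7; change is expressed in g/mouse and as a percentage.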

For assay [9], the system named is Mus musculus. Nature of the assay: Antitumor activity against L1210/ara-C leukemia in mice (Average 7-day weight change) at the dose of 50 mg/kg. Summed up:
as §2

The test system of assay [10] is Mus musculus. Kind of assay: Antitumor activity against L1210 leukemia in mice (Average 7-day weight change) at the dose of 500 mg/kg. In short, it runs like this:
as §4

Assay [11] deals with Mus musculus. Kind of assay: Antitumor activity against L1210/ara-C leukemia in mice (Average 7-day weight change (%)) at the dose of 100 mg/kg. In short, it runs like this: as §5
For assay [12], the system named is Mus musculus. Nature of the assay: Antitumor activity against L1210 leukemia in mice (Average weight per mouse on day 1.) at the dose of 50 mg/kg. Summed up:
as §1

Assay [13] has as its system Mus musculus. Nature of the assay: Antitumor activity against L1210 leukemia in mice (Average 7-day weight change (%)) at the dose of 50 mg/kg. In short, it runs like this: as §4

Molecules are shown by their SMILES.

By ILS is commonly meant the gain in survival time of treated over control animals, in per cent. Low readings indicate a small benefit in survival, high ones a large benefit in survival. In the case of `Nc1ccn([C@@H]2O[C@H](CO)[C@@H](O)[C@@H]2O)c(=O)n1` [CYTARABINE], the figures for the Average weight in the assay on Mus musculus [1], in the assay on Mus musculus [2] and in the assay on Mus musculus [12] were 24 g mouse-1, 20.2 g mouse-1 and 24 g mouse-1, respectively. In the assay with Mus musculus [3], the ILS at 1000 mg/kg is 0%. Further, the Weight change is -7% with Mus musculus [4]; -1.6 g mouse-1 with Mus musculus [6]; -1 g mouse-1 in the assay with Mus musculus [7]; 4 g mouse-1 in the assay on Mus musculus [8]; 0.8 g mouse-1 in the assay on Mus musculus [9]; 0.4 g mouse-1 in the assay with Mus musculus [10]. Moreover, the values for the Weight change in the assay on Mus musculus [11] and with Mus musculus [13] were -4% and 0%, respectively. This compound registered an increase in lifespan (ILS) at 50 mg/kg in the assay with Mus musculus [5] of 0%.

Source of the values: ChEMBL document CHEMBL1122008, “Lipophilic 5'-(alkyl phosphate) esters of 1-beta-D-arabinofuranosylcytosine and its N4-acyl and 2,2'-anhydro-3'-O-acyl derivatives as potential prodrugs” (1982).
